Measurements published in ChEMBL document CHEMBL1137561 (J Med Chem, 2007).

Columns and labels:
[1] = Resistance index, Ratio of EC50 for drug-resistant HIV1 with RT IRLL98 mutation in MT4 cells to EC50 for HIV1 NL43 in MT4 cells
[2] = Resistance index, Ratio of EC50 for drug-resistant HIV1 with RT K103N mutation in MT4 cells to EC50 for HIV1 NL43 in MT4 cells
[3] = tested on: Human immunodeficiency virus 1; test: Antiviral activity against HIV1 with reverse transcriptase K103N mutation in MT4 cells assessed as inhibition of viral induced cytopathic effect by MTT method; type: functional, organism-based; conditions: Human immunodeficiency virus 1, MT4
Summary of the method: (§1)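 MT-4 cells infected with the HIV-1 NNRTI-resistant mutant strain. Viable cells scored at day 5 post-infection by the MTT tetrazolium colorimetric method. […] Values are means ± SD from at least two experiments.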

[4] = tested on: Human immunodeficiency virus 1; test: Antiviral activity against HIV1 with reverse transcriptase Y188L mutation in MT4 cells assessed as inhibition of viral induced cytopathic effect by MTT method; type: functional, organism-based; conditions: Human immunodeficiency virus 1, MT4
Summary of the method: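 MT-4 cells infected with the HIV-1 NNRTI-resistant mutant strain. Viable cells scored at day 5 post-infection by the MTT tetrazolium colorimetric method. Values are means ± SD from at least two experiments.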

[5] = tested on: Human immunodeficiency virus 1; test: Antiviral activity against HIV1 with reverse transcriptase Y181C mutation in MT4 cells assessed as inhibition of viral induced cytopathic effect by MTT method; type: functional, organism-based; conditions: Human immunodeficiency virus 1, MT4
Summary of the method: as §1

[6] = Selectivity index, ratio of CC50 for MT4 cells to EC50 for HIV1 NL43 infected MT4 cells; type: functional
[7] = Resistance index, Ratio of EC50 for drug-resistant HIV1 with RT Y181C mutation in MT4 cells to EC50 for HIV1 NL43 in MT4 cells
[8] = Cytotoxicity against MT4 cells after 4 days by MTT method; type: cell-based; conditions: human
Summary of the method: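 Mock-infected (noninfected) MT-4 cells, run in parallel with the antiviral test. Viable cells read by the MTT tetrazolium colorimetric method. […] Means ± SD from at least two experiments. The top concentration was limited where compounds precipitated in the culture medium.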

[9] = tested on: Human immunodeficiency virus 1; test: Antiviral activity against HIV1 NL43 in MT4 cells assessed as inhibition of viral induced cytopathic effect after 5 days by MTT method; conditions: Human immunodeficiency virus 1, NL43, MT4, 120 h
[10] = tested on: Human immunodeficiency virus 1; test: Antiviral activity against HIV1 with reverse transcriptase IRLL98 mutation in MT4 cells assessed as inhibition of viral induced cytopathic effect by MTT method; type: functional, organism-based; conditions: Human immunodeficiency virus 1, MT4
[11] = target: Human immunodeficiency virus type 1 reverse transcriptase (Human immunodeficiency virus 1, UniProt Q72547, L100I); test: Inhibition of HIV1 reverse transcriptase L100I mutant
[12] = target: Human immunodeficiency virus type 1 reverse transcriptase (Human immunodeficiency virus 1, UniProt Q72547, K103N); test: Inhibition of HIV1 reverse transcriptase K103N mutant
[13] = target: Human immunodeficiency virus type 1 reverse transcriptase (Human immunodeficiency virus 1, UniProt Q72547); test: Inhibition of wild type HIV1 3B reverse transcriptase
[14] = Inhibition of HIV1 reverse transcriptase Y1811 mutant; design: species or system Human immunodeficiency virus 1
Summary of the method: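 Recombinant HIV-1 RT Y181I mutant, purified to >95%, 10 min preincubation with inhibitor. Radioactive nucleotide incorporation into poly(rA)/oligo(dT) 10:1 was followed at varied nucleotide substrate levels, sampling every 2 min for initial velocities. Inhibitor spanned 0.2–5 Ki. Ki came from Lineweaver-Burk and Dixon plots. Means ± SD of at least three experiments.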

[15] = target: Human immunodeficiency virus type 1 reverse transcriptase (Human immunodeficiency virus 1, UniProt Q72547, V179D); test: Inhibition of HIV1 reverse transcriptase V179D mutant
[16] = target: Human immunodeficiency virus type 1 reverse transcriptase (Human immunodeficiency virus 1, UniProt Q72547, V106A); test: Inhibition of HIV1 reverse transcriptase V106A mutant
[17] = target: Human immunodeficiency virus type 1 reverse transcriptase (Human immunodeficiency virus 1, UniProt Q72547, Y188L); test: Inhibition of HIV1 reverse transcriptase Y188L mutant
[18] = Resistance index, Ratio of EC50 for drug-resistant HIV1 with RT Y188L mutation in MT4 cells to EC50 for HIV1 NL43 in MT4 cells

## Cc1c(C(C)c2c(F)cccc2F)nc(N2CCCC2)[nH]c1=O (stereo not drawn)
[1]
  Ratio EC50: 100
[2]
  Ratio EC50: 77
[3]
  EC50: 155 nM
[4]
  EC50: > 10000 nM
[5]
  EC50: 71 nM
[6]
  Ratio CC50/EC50: >39000
[7]
  Ratio EC50: 35
[8]
  CC50 at 96 h: > 78000 nM
[9]
  EC50: 2 nM
[10]
  EC50: 200 nM

## Cc1c(Cc2c(F)cccc2F)nc(N2CCOCC2)[nH]c1=O
[3]
  EC50: > 10000 nM
[11]
  Ki: 900 nM
[12]
  Ki: > 20000 nM
[13]
  Ki: 50 nM
[14]
  Ki: > 20000 nM
[4]
  EC50: > 10000 nM
[15]
  Ki: 8300 nM
[5]
  EC50: > 10000 nM
[6]
  Ratio CC50/EC50: >3000
[8]
  CC50 at 96 h: > 78000 nM
[16]
  Ki: 400 nM
[9]
  EC50: 26 nM
[17]
  Ki: > 20000 nM
[10]
  EC50: > 10000 nM

## CC(c1cc(=O)[nH]c(N(C)C)n1)c1c(F)cccc1F (stereo not drawn)
[1]
  Ratio EC50: 670
[2]
  Ratio EC50: 120
[3]
  EC50: 120 nM
[4]
  EC50: > 10000 nM
[5]
  EC50: 260 nM
[6]
  Ratio CC50/EC50: 89000
[7]
  Ratio EC50: 260
[8]
  CC50 at 96 h: 89000 nM
[16]
  Ki: 500 nM
[9]
  EC50: 1 nM
[10]
  EC50: 670 nM

## Cc1c(Cc2c(F)cccc2F)nc(N2CCN(c3ccccn3)CC2)[nH]c1=O
[11]
  Ki: > 20000 nM
[12]
  Ki: > 20000 nM
[13]
  Ki: 50 nM
[14]
  Ki: > 20000 nM
[15]
  Ki: 10 nM
[6]
  Ratio CC50/EC50: >5250
[8]
  CC50 at 96 h: > 63000 nM
[16]
  Ki: 10 nM
[9]
  EC50: 12 nM
[17]
  Ki: 490 nM

## CN1CCN(c2nc(Cc3c(F)cccc3F)cc(=O)[nH]2)CC1
[11]
  Ki: > 20000 nM
[12]
  Ki: > 20000 nM
[13]
  Ki: 11200 nM
[14]
  Ki: > 20000 nM
[15]
  Ki: > 40000 nM
[6]
  Ratio CC50/EC50: >13
[8]
  CC50 at 96 h: > 78000 nM
[16]
  Ki: > 40000 nM
[9]
  EC50: 6090 nM
[17]
  Ki: > 20000 nM

## Cc1c(Cc2c(F)cccc2F)nc(N2CCN(C)CC2)[nH]c1=O
[13]
  Ki: 2000 nM
[15]
  Ki: > 40000 nM
[6]
  Ratio CC50/EC50: >125
[8]
  CC50 at 96 h: > 75000 nM
[16]
  Ki: 900 nM
[9]
  EC50: 598 nM

## COc1ccccc1N1CCN(c2nc(Cc3c(F)cccc3F)c(C)c(=O)[nH]2)CC1
[11]
  Ki: 10000 nM
[12]
  Ki: > 20000 nM
[13]
  Ki: 250 nM
[14]
  Ki: > 20000 nM
[15]
  Ki: 5000 nM
[6]
  Ratio CC50/EC50: 170
[8]
  CC50 at 96 h: 37000 nM
[16]
  Ki: 500 nM
[9]
  EC50: 218 nM
[17]
  Ki: 25700 nM

## Cc1ccnc2c1NC(=O)c1cccnc1N2C1CC1 [NEVIRAPINE]
[3]
  EC50: 1800 nM
[14]
  Ki: 35000 nM
[5]
  EC50: 870 nM
[8]
  CC50 at 96 h: > 7000 nM
[9]
  EC50: 80 nM
[10]
  EC50: 9900 nM

## Cc1c(Cc2c(F)cccc2F)nc(N2CCCCC2)[nH]c1=O
[1]
  Ratio EC50: 273
[3]
  EC50: > 10000 nM
[4]
  EC50: 10000 nM
[5]
  EC50: 140 nM
[6]
  Ratio CC50/EC50: >26000
[18]
  Ratio EC50: 3333
[7]
  Ratio EC50: 47
[8]
  CC50 at 96 h: > 78000 nM
[9]
  EC50: 3 nM
[10]
  EC50: 820 nM

## Cc1c(Cc2c(F)cccc2F)nc(N2CCSCC2)[nH]c1=O
[3]
  EC50: > 10000 nM
[11]
  Ki: 5000 nM
[12]
  Ki: > 20000 nM
[13]
  Ki: 150 nM
[14]
  Ki: > 20000 nM
[4]
  EC50: > 10000 nM
[15]
  Ki: 40000 nM
[5]
  EC50: > 10000 nM
[6]
  Ratio CC50/EC50: >18500
[8]
  CC50 at 96 h: > 74000 nM
[16]
  Ki: 90 nM
[9]
  EC50: 4 nM
[17]
  Ki: > 20000 nM
[10]
  EC50: > 10000 nM

## O=c1cc(Cc2c(F)cccc2F)nc(N2CCOCC2)[nH]1
[3]
  EC50: > 10000 nM
[11]
  Ki: 15000 nM
[12]
  Ki: > 20000 nM
[13]
  Ki: 700 nM
[14]
  Ki: > 20000 nM
[4]
  EC50: > 10000 nM
[5]
  EC50: > 10000 nM
[6]
  Ratio CC50/EC50: >384
[8]
  CC50 at 96 h: > 81000 nM
[16]
  Ki: 2900 nM
[9]
  EC50: 211 nM
[17]
  Ki: > 20000 nM
[10]
  EC50: > 10000 nM

## CCC(c1cc(=O)[nH]c(N(C)C)n1)c1c(F)cccc1F (stereo not drawn)
[1]
  Ratio EC50: 800
[2]
  Ratio EC50: 90
[3]
  EC50: 180 nM
[11]
  Ki: 3300 nM
[12]
  Ki: 10000 nM
[13]
  Ki: 100 nM
[14]
  Ki: > 20000 nM
[4]
  EC50: > 10000 nM
[15]
  Ki: 30 nM
[5]
  EC50: 430 nM
[6]
  Ratio CC50/EC50: 36500
[7]
  Ratio EC50: 215
[8]
  CC50 at 96 h: 73000 nM
[16]
  Ki: 140 nM
[9]
  EC50: 2 nM
[17]
  Ki: 5000 nM
[10]
  EC50: 1600 nM

## CCCN(C)c1nc(C(C)c2c(F)cccc2F)cc(=O)[nH]1 (stereo not drawn)
[1]
  Ratio EC50: 250
[2]
  Fold change: 133
[3]
  EC50: 80 nM
[4]
  EC50: > 10000 nM
[5]
  EC50: 50 nM
[6]
  Ratio CC50/EC50: >135000
[7]
  Fold change: 83
[8]
  CC50 at 96 h: > 81000 nM
[9]
  EC50: 0.6 nM
[10]
  EC50: 150 nM

## Cc1c(Cc2c(F)cccc2F)nc(N2CCCCCC2)[nH]c1=O
[1]
  Ratio EC50: 34
[3]
  EC50: > 10000 nM
[4]
  EC50: > 10000 nM
[5]
  EC50: 570 nM
[6]
  Ratio CC50/EC50: >1500
[7]
  Ratio EC50: 11
[8]
  CC50 at 96 h: > 75000 nM
[16]
  Ki: 500 nM
[9]
  EC50: 50 nM
[10]
  EC50: 1700 nM

## Cc1c(Cc2c(F)cccc2F)nc(N(C)C)[nH]c1=O
[1]
  Ratio EC50: 100
[2]
  Ratio EC50: 480
[3]
  EC50: 2400 nM
[11]
  Ki: 10000 nM
[12]
  Ki: 9000 nM
[13]
  Ki: 100 nM
[14]
  Ki: > 20000 nM
[4]
  EC50: > 10000 nM
[15]
  Ki: 1600 nM
[5]
  EC50: 1820 nM
[6]
  Ratio CC50/EC50: >17800
[7]
  Ratio EC50: 364
[8]
  CC50 at 96 h: > 89000 nM
[16]
  Ki: 700 nM
[9]
  EC50: 5 nM
[17]
  Ki: 11000 nM
[10]
  EC50: 500 nM
